Format in all cases: cell-based
Assay [1] has as its target T1, Nuclear receptor ROR-beta (Homo sapiens) (UniProt Q92753).
T1 sequence (whole entry): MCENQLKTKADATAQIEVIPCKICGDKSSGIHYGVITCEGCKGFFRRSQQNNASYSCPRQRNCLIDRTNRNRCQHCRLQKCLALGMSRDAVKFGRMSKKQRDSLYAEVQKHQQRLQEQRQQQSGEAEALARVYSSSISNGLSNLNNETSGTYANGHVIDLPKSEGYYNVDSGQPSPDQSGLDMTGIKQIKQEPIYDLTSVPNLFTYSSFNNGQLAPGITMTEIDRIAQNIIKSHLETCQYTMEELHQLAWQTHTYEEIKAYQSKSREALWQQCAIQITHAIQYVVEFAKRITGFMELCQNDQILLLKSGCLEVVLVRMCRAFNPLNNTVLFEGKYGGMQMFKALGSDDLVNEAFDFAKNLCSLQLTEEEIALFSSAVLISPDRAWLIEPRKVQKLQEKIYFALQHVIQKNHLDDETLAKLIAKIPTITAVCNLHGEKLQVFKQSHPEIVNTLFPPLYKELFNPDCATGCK
Briefly: Inverse agonist activity at human ROR-beta1 transfected in HEK293 cells at 10 uM after 16 hrs by luciferase reporter gene assay relative to control. The gist of the method:
(§1)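 HEK293 cells grown in DMEM with 5% FBS plus penicillin/streptomycin, 37 °C, 5% CO2, seeded at 20% confluence 24 h before transfection. Calcium phosphate cotransfection per well: 150 ng receptor expression plasmid, 500 ng luciferase reporter, 10 ng β-galactosidase vector. After 8 h, compound at 10 µM or DMSO for 16 h. Luciferase normalized to β-galactosidase, inhibition expressed as percent of control, transfections in triplicate.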
In general terms: Reporter assays use an easily measured gene product as a stand-in for the process of interest.

In assay [2] the target is T2, Nuclear receptor ROR-gamma (Homo sapiens) (UniProt P51449).
T2 sequence (whole entry): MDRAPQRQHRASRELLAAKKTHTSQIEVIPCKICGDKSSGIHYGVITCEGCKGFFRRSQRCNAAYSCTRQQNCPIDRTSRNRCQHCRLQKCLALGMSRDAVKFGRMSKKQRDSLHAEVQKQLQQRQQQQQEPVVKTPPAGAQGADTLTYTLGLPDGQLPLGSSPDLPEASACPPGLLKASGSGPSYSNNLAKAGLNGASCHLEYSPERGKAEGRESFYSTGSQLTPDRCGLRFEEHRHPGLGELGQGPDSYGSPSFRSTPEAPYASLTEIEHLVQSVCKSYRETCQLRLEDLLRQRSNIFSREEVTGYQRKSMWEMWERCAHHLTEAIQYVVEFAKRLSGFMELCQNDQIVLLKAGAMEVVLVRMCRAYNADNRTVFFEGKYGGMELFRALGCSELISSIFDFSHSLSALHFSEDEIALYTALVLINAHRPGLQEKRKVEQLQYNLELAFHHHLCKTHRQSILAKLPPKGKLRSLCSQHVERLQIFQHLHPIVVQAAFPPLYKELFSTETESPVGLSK
Briefly: Inverse agonist activity at human ROR-gamma1 transfected in HEK293 cells at 10 uM after 16 hrs by luciferase reporter gene assay relative to control. The gist of the method:
as §1

In assay [3] the target is T3, Nuclear receptor ROR-gamma (Homo sapiens, UniProt P51449).
T3 sequence (P51449 whole entry): T2 sequence (whole entry)
Briefly: Inverse agonist activity at human ROR-gamma1 transfected in HEK293 cells after 16 hrs by luciferase reporter gene assay.

Assay [4] has as its target T4, Nuclear receptor ROR-alpha (Homo sapiens, UniProt P35398).
T4 sequence (P35398 whole entry): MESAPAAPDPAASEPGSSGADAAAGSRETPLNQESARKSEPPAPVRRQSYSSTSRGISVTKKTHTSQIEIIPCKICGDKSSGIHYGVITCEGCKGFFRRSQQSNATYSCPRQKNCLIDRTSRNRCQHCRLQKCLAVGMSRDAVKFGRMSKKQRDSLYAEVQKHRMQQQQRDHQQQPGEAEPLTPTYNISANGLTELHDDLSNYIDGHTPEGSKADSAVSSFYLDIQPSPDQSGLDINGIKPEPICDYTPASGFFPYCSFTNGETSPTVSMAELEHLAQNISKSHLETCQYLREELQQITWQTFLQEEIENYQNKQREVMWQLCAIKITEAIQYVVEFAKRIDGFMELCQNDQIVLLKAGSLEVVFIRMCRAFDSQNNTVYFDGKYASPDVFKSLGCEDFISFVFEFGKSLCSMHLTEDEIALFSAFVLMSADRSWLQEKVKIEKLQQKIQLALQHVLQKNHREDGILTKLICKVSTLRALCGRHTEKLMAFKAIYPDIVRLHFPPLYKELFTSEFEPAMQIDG
Briefly: Inverse agonist activity at human ROR-alpha1 transfected in HEK293 cells after 16 hrs by luciferase reporter gene assay.

For assay [5], the target named is T5, Nuclear receptor ROR-beta (Homo sapiens, UniProt Q92753).
T5 sequence (Q92753 whole entry): T1 sequence (whole entry)
Briefly: Inverse agonist activity at human ROR-beta1 transfected in HEK293 cells after 16 hrs by luciferase reporter gene assay.

For orientation: inhibition means how much of the control response was suppressed. Low values mean a weak effect, high ones a strong effect. The IC50 is the midpoint of a concentration-inhibition curve. A high value points to lower potency.

Turning to `CCCC[Si]1(CCCC)c2ccccc2-c2cc(CC)ccc21`, the inhibition was less than 5% in assay [1] and 18% in assay [2].

In the case of `CCCCn1c(=O)c2ccccc2c2cc(CC)ccc21`, the inhibition in assay [1] was 29%; in assay [2], 37%.

On to `C[Si]1(C)c2ccccc2-c2cc(C(O)(C(F)(F)F)C(F)(F)F)ccc21`, for which, in assay [1], the inhibition was 40%.

As for `CCCC[Si]1(CCCC)c2ccccc2-c2cc(C(C)=O)ccc21`, the inhibition in assay [1] and in assay [2] was less than 5% each time.

Take `CCCC[Si]1(CCCC)c2ccccc2-c2ccccc21`: the inhibition in assay [1] is less than 5%; in assay [2] it was 13%.

`CCCC[Si]1(CCCC)c2ccccc2-c2cc(C(C)O)ccc21` (stereo unspecified): the inhibition in assay [1] and in assay [2] was less than 5% each time.

Take `CC[Si]1(CC)c2ccccc2-c2cc(C(O)(C(F)(F)F)C(F)(F)F)ccc21`: the inhibition in assay [1] is 28%. In assay [3], the IC50 is 4.2 µM.

Take `CCCCn1c(=O)c2ccccc2c2cc(C(O)(C(F)(F)F)C(F)(F)F)ccc21`: the results for the IC50 in assay [4], in assay [5] and in assay [3] were 7.2 µM, 5.7 µM and 4.7 µM, respectively.

The values are drawn from ChEMBL document CHEMBL3585299, “Design and synthesis of novel ROR inverse agonists with a dibenzosilole scaffold as a hydrophobic core structure” (Bioorg Med Chem, 2015).
